Results reported in ChEMBL document CHEMBL1136859, “Synthesis and antimicrobial evaluation of some new substituted purine derivatives” (2009).
Converted amounts (≈) assume the structure as drawn.

Tests used:
Type in all cases: functional
Staphylococcus aureus [1] = assay: Antibacterial activity against methicillin-resistant Staphylococcus aureus […] after 18 to 24 hrs by tube dilution method
In short: (§1)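 Two-fold broth tube dilution in Mueller–Hinton broth. Strains kept on Mueller–Hinton agar for 24 h at 37 °C. Colonies suspended in sterile water and adjusted to 0.5 McFarland, giving a final inoculum of about 10⁵ CFU/mL. Compounds dissolved in 12.5% DMSO at 200 µg/mL and serially diluted to 0.19 µg/mL. Incubated 18–24 h at 37 °C. MIC taken as the last tube with no growth.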

Escherichia coli = assay: Antibacterial activity against Escherichia coli 25922 after 18 to 24 hrs by tube dilution method; details: ATCC25922
In short: (§2)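 Tube dilution broth MIC in Mueller–Hinton broth. Strains were maintained on Mueller–Hinton agar for 24 h at 37 °C. Colonies were suspended in sterile water, adjusted to 0.5 McFarland, and added to give about 10⁵ CFU/mL final. Compounds were dissolved in 12.5% DMSO and serially diluted two-fold. Tubes were incubated 18–24 h at 37 °C. MIC was taken as the last tube with no growth.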

Staphylococcus aureus [2] = assay: Antibacterial activity against methicillin-resistant Staphylococcus aureus isolate after 18 to 24 hrs by tube dilution method; in short: as §1
Bacillus subtilis = assay: Antibacterial activity against Bacillus subtilis 6633 after 18 to 24 hrs by tube dilution method; in short: as §2
Candida albicans = assay: microbe, parasite or virus in culture
Staphylococcus aureus [3] = assay: Antibacterial activity against Staphylococcus aureus ATCC 25923 after 18 to 24 hrs by tube dilution method; in short: as §1

SMILES	MIC (Staphylococcus aureus [1])	MIC (Escherichia coli)	MIC (Staphylococcus aureus [2])	MIC (Bacillus subtilis)	MIC (Candida albicans)	MIC (Staphylococcus aureus [3])
Nc1ncnc2c1ncn2C1CCCC1	50 µg/mL (≈ 246 µM)	50 µg/mL (≈ 246 µM)	50 µg/mL (≈ 246 µM)	25 µg/mL (≈ 123 µM)	12.5 µg/mL (≈ 61.5 µM)	50 µg/mL (≈ 246 µM)
Fc1ccc(CNc2ncnc3c2ncn3C2CCCC2)c(F)c1	50 µg/mL (≈ 152 µM)	50 µg/mL (≈ 152 µM)	50 µg/mL (≈ 152 µM)	50 µg/mL (≈ 152 µM)	25 µg/mL (≈ 75.9 µM)	50 µg/mL (≈ 152 µM)
c1ccc(NCCNc2ncnc3[nH]cnc23)cc1	50 µg/mL (≈ 197 µM)	25 µg/mL (≈ 98.3 µM)	50 µg/mL (≈ 197 µM)	50 µg/mL (≈ 197 µM)	3.12 µg/mL (≈ 12.3 µM)	50 µg/mL (≈ 197 µM)
COc1ccc(CNc2ncnc3c2ncn3C2CCCC2)c(OC)c1	50 µg/mL (≈ 141 µM)	25 µg/mL (≈ 70.7 µM)	50 µg/mL (≈ 141 µM)	25 µg/mL (≈ 70.7 µM)	12.5 µg/mL (≈ 35.4 µM)	50 µg/mL (≈ 141 µM)
Clc1ccc(CNc2ncnc3c2ncn3C2CCCC2)c(Cl)c1	25 µg/mL (≈ 69 µM)	50 µg/mL (≈ 138 µM)	50 µg/mL (≈ 138 µM)	25 µg/mL (≈ 69 µM)	6.25 µg/mL (≈ 17.3 µM)	12.5 µg/mL (≈ 34.5 µM)
CCN(CC)CCNc1ncnc2c1ncn2Cc1ccc(F)cc1	50 µg/mL (≈ 146 µM)	50 µg/mL (≈ 146 µM)	50 µg/mL (≈ 146 µM)	25 µg/mL (≈ 73 µM)	25 µg/mL (≈ 73 µM)	50 µg/mL (≈ 146 µM)
CCN(CC)CCNc1ncnc2c1ncn2C1CCCC1	50 µg/mL (≈ 165 µM)	50 µg/mL (≈ 165 µM)	50 µg/mL (≈ 165 µM)	25 µg/mL (≈ 82.7 µM)	50 µg/mL (≈ 165 µM)	50 µg/mL (≈ 165 µM)
CC(C)NCCNc1ncnc2c1ncn2C1CCCC1.Cl	50 µg/mL	50 µg/mL	50 µg/mL	25 µg/mL	25 µg/mL	25 µg/mL
CCNc1nc2c(N)ncnc2n1C1CCCC1	50 µg/mL (≈ 203 µM)	50 µg/mL (≈ 203 µM)	50 µg/mL (≈ 203 µM)	50 µg/mL (≈ 203 µM)	6.25 µg/mL (≈ 25.4 µM)	25 µg/mL (≈ 101 µM)
CCn1c(NCC(C)C)nc2c(N)ncnc21	50 µg/mL (≈ 213 µM)	50 µg/mL (≈ 213 µM)	50 µg/mL (≈ 213 µM)	50 µg/mL (≈ 213 µM)	25 µg/mL (≈ 107 µM)	50 µg/mL (≈ 213 µM)
Fc1ccc(CNc2ncnc3c2ncn3C2CCCC2)cc1	25 µg/mL (≈ 80.3 µM)	50 µg/mL (≈ 161 µM)	25 µg/mL (≈ 80.3 µM)	25 µg/mL (≈ 80.3 µM)	3.12 µg/mL (≈ 10 µM)	25 µg/mL (≈ 80.3 µM)
COc1ccc(CNc2ncnc3c2ncn3C2CCCC2)cc1	50 µg/mL (≈ 155 µM)	50 µg/mL (≈ 155 µM)	25 µg/mL (≈ 77.3 µM)	50 µg/mL (≈ 155 µM)	12.5 µg/mL (≈ 38.7 µM)	25 µg/mL (≈ 77.3 µM)
Clc1ccc(CNc2ncnc3c2ncn3C2CCCC2)cc1	6.25 µg/mL (≈ 19.1 µM)	50 µg/mL (≈ 153 µM)	6.25 µg/mL (≈ 19.1 µM)	25 µg/mL (≈ 76.3 µM)	12.5 µg/mL (≈ 38.1 µM)	12.5 µg/mL (≈ 38.1 µM)
CN1CCN(Nc2ncnc3c2ncn3C2CCCC2)CC1	50 µg/mL (≈ 166 µM)	50 µg/mL (≈ 166 µM)	50 µg/mL (≈ 166 µM)	25 µg/mL (≈ 82.9 µM)	25 µg/mL (≈ 82.9 µM)	50 µg/mL (≈ 166 µM)
C1=CC(CCNc2ncnc3c2ncn3C2CCCC2)CCC1 (configuration not stated)	25 µg/mL (≈ 80.3 µM)	25 µg/mL (≈ 80.3 µM)	25 µg/mL (≈ 80.3 µM)	50 µg/mL (≈ 161 µM)	12.5 µg/mL (≈ 40.1 µM)	12.5 µg/mL (≈ 40.1 µM)
CCn1c(NC2CCCC2)nc2c(N)ncnc21	50 µg/mL (≈ 203 µM)	50 µg/mL (≈ 203 µM)	50 µg/mL (≈ 203 µM)	25 µg/mL (≈ 101 µM)	12.5 µg/mL (≈ 50.7 µM)	50 µg/mL (≈ 203 µM)
CN1CCN(Nc2ncnc3[nH]cnc23)CC1	50 µg/mL (≈ 214 µM)	25 µg/mL (≈ 107 µM)	50 µg/mL (≈ 214 µM)	25 µg/mL (≈ 107 µM)	12.5 µg/mL (≈ 53.6 µM)	50 µg/mL (≈ 214 µM)
CC1CCN(c2ncnc3c2ncn3C2CCCC2)CC1	50 µg/mL (≈ 175 µM)	50 µg/mL (≈ 175 µM)	50 µg/mL (≈ 175 µM)	50 µg/mL (≈ 175 µM)	12.5 µg/mL (≈ 43.8 µM)	50 µg/mL (≈ 175 µM)
C1=CC(CCNc2ncnc3[nH]cnc23)CCC1 (configuration not stated)	50 µg/mL (≈ 205 µM)	25 µg/mL (≈ 103 µM)	50 µg/mL (≈ 205 µM)	25 µg/mL (≈ 103 µM)	6.25 µg/mL (≈ 25.7 µM)	50 µg/mL (≈ 205 µM)
c1ccc(NCCNc2ncnc3c2ncn3C2CCCC2)cc1	50 µg/mL (≈ 155 µM)	50 µg/mL (≈ 155 µM)	50 µg/mL (≈ 155 µM)	25 µg/mL (≈ 77.5 µM)	12.5 µg/mL (≈ 38.8 µM)	50 µg/mL (≈ 155 µM)
CC1CCN(c2ncnc3[nH]cnc23)CC1	50 µg/mL (≈ 230 µM)	50 µg/mL (≈ 230 µM)	50 µg/mL (≈ 230 µM)	25 µg/mL (≈ 115 µM)	25 µg/mL (≈ 115 µM)	25 µg/mL (≈ 115 µM)
CC(C)NCCNc1ncnc2c1ncn2Cc1ccc(F)cc1	50 µg/mL (≈ 152 µM)	50 µg/mL (≈ 152 µM)	50 µg/mL (≈ 152 µM)	50 µg/mL (≈ 152 µM)	25 µg/mL (≈ 76.1 µM)	50 µg/mL (≈ 152 µM)
CC1(C)S[C@@H]2[C@H](NC(=O)[C@H](N)c3ccccc3)C(=O)N2[C@H]1C(=O)O [AMPICILLIN]	50 µg/mL (≈ 143 µM)	50 µg/mL (≈ 143 µM)	50 µg/mL (≈ 143 µM)	50 µg/mL (≈ 143 µM)		0.78 µg/mL (≈ 2.23 µM)
O=C(O)c1cn(C2CC2)c2cc(N3CCNCC3)c(F)cc2c1=O [CIPROFLOXACIN]			12.5 µg/mL (≈ 37.7 µM)	0.19 µg/mL (≈ 0.573 µM)		0.78 µg/mL (≈ 2.35 µM)
Clc1ccc(COC(Cn2ccnc2)c2ccc(Cl)cc2Cl)c(Cl)c1 (configuration not stated) [MICONAZOLE]					3.12 µg/mL (≈ 7.5 µM)	
Clc1ccc(CO/N=C(\Cn2ccnc2)c2ccc(Cl)cc2Cl)c(Cl)c1 [OXICONAZOLE]					6.25 µg/mL (≈ 14.6 µM)	
CC1(C)S[C@@H]2[C@H](NC(=O)[C@H](N)c3ccccc3)C(=O)N2[C@H]1C(=O)OCOC(=O)[C@@H]1N2C(=O)C[C@H]2S(=O)(=O)C1(C)C [SULTAMICILLIN]	25 µg/mL (≈ 42 µM)	25 µg/mL (≈ 42 µM)	25 µg/mL (≈ 42 µM)	0.78 µg/mL (≈ 1.31 µM)		1.56 µg/mL (≈ 2.62 µM)
